# Test results: ChEMBL document CHEMBL2380272, “Biological evaluation of bisbenzaldehydes against four Mycobacterium species” (Eur J Med Chem, 2013)
# Legend:
# [1] = Genotoxicity in human HepG2/C3A cells assessed as DNA fragmentation at 0.75 mM after 24 hrs by alkaline comet assay (reference value: 6.65%); assay type: toxicity, cell-based; settings: 750 µM
# [2] = Genotoxicity in human HepG2/C3A cells assessed as DNA fragmentation at 0.5 mM after 24 hrs by alkaline comet assay (reference value: 6.65%); assay type: toxicity, cell-based; settings: 500 µM
# Mycobacterium ulcerans = assay: Antimycobacterial activity against Mycobacterium ulcerans 1615 assessed as growth inhibition after 6 days by luciferase reporter gene assay; assay type: functional; settings: Mycobacterium ulcerans, 1615, 144 h
# Summary of the method: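 M. ulcerans 1615 carrying pSMT1 luciferase reporter plasmid, stock grown as surface pellicle on Sauton medium, cultured at 32 °C. Serial compound dilutions in 7H9 + 10% FCS from 10 mM DMSO stocks, tested in triplicate. Filtered bacteria added at 50 000 RLU/mL. After 6 days, wells collected and washed with PBS, 1% n-decanal in ethanol added, light read over 10 s. MIC50 = concentration giving 50% inhibition versus untreated.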
# [3] = test system: Mycobacterium tuberculosis; assay: Antimycobacterial activity against Mycobacterium tuberculosis H37Rv infected in mouse J774.A1 cells at 1 MOI assessed as intracellular bacterial growth inhibition at 0.1 uM after 1 hr by luciferase reporter gene assay relative to control; assay type: functional; settings: J774.A1, 1 h, read-out: GI
# [4] = Cytotoxicity against human HepG2/C3A cells assessed as cell viability at 60 uM after 24 hrs by neutral red uptake assay relative to control; assay type: cell-based; settings: read-out: Activity
# Summary of the method: (§1)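 C3A cells grown in DMEM + 10% FCS, 40 000 cells/well, recovered overnight at 37 °C, 5% CO2. Exposed 24 h to serial dilutions in DMEM + 10% FCS from 18 mM DMSO stocks, DMSO limited to 1%. Neutral red added for 3 h, cells washed, dye extracted with ethanol/acetic acid (50%/1%), OD read at 540 nm with 620 nm reference. Viability expressed as % of untreated cells.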
# [5] = Selectivity index, ratio of NI50 for human HepG2/C3A cells to MIC50 for Mycobacterium tuberculosis H37Rv ATCC 27294; assay type: functional
# [6] = test system: Mycobacterium tuberculosis; assay: Antimycobacterial activity against Mycobacterium tuberculosis H37Rv ATCC 27294 assessed as growth inhibition at 1 uM after 6 days by luciferase reporter gene assay relative to control; assay type: functional; settings: H37Rv ATCC 27294, 144 h, read-out: GI
# Summary of the method: (§2)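 Luminescent M. tb H37Rv (hsp60-driven luciferase) in 7H9 + 10% FCS was seeded at 50 000 RLU/mL. Compounds were tested at 10, 1 and 0.1 µM from 10 mM DMSO stocks. After 6 days, luminescence was read with 1% n-decanal. Growth inhibition (%) was expressed against untreated culture, with triplicates.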
# [7] = Cytotoxicity against human HepG2/C3A cells assessed as cell viability at 180 uM after 24 hrs by neutral red uptake assay relative to control; assay type: cell-based; settings: read-out: Activity; summary of the method: as §1
# [8] = Potency index, ratio of MIC50 for Mycobacterium avium subsp. avium ATCC 15769 to MIC50 for Mycobacterium bovis AN5; assay type: functional
# [9] = test system: Mycobacterium tuberculosis; assay: Antimycobacterial activity against Mycobacterium tuberculosis H37Rv infected in mouse J774.A1 cells at 1 MOI assessed as intracellular bacterial growth inhibition at 10 uM after 1 hr by luciferase reporter gene assay relative to control; assay type: functional; settings: J774.A1, 1 h, read-out: GI
# [10] = Antimycobacterial activity against Mycobacterium avium subsp. avium ATCC 15769 assessed as growth inhibition after 6 days by luciferase reporter gene assay; assay type: functional; settings: ATCC 15769, 144 h
# Summary of the method: (§3)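 Mycobacteria carrying the pSMT1 luciferase reporter plasmid. Compounds came from 10 mM DMSO stocks and were serially diluted in 7H9 + 10% FCS. Thawed bacteria were filtered, recovered 1 h at 37 °C, then added at 50 000 RLU/mL. After 6 days of culture, light was read for 10 s after adding 1% n-decanal. Triplicates were run, and MIC50 was the concentration giving 50% growth inhibition.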
# Salmonella typhimurium [11] = assay: Genotoxicity in recombinant Salmonella typhimurium TA104 expressing Vibrio fisheri luxabcd genes under transcriptional control of recN2-4 promoter assessed as concentration required to cause DNA damage measured every 5 mins for 4 hrs by vitotox assay in presence of S9 fraction; assay type: toxicity, organism-based; settings: salmonella enterica subsp. enterica serovar typhimurium, s9, 4 h
# Summary of the method: (§4)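 VITOTOX genox strain TA104 recN2-4 (recN promoter driving lux). Grown 16 h at 36 °C in poor LB, diluted 125-fold and shaken 1 h, then diluted 10-fold; rat aroclor S9 added for +S9 runs. Incubated at 30 °C with light read every 5 min for 4 h. Signal/noise = exposed over unexposed light. Highest concentration tested 10 µM.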
# [12] = Cytotoxicity against human HepG2/C3A cells assessed as cell viability at 120 uM after 24 hrs by neutral red uptake assay relative to control; assay type: cell-based; settings: read-out: Activity; summary of the method: as §1
# [13] = Potency index, ratio of MIC50 for Mycobacterium avium subsp. paratuberculosis ATCC 19698 to MIC50 for Mycobacterium bovis AN5; assay type: functional
# [14] = Toxicity in recombinant Salmonella typhimurium TA104 expressing luxabcd genes under transcriptional control of constitutive pr1 promoter assessed as concentration required to reduce cell viability measured every 5 mins for 4 hrs by vitotox assay in presence of S9 fraction; assay type: organism-based; settings: salmonella enterica subsp. enterica serovar typhimurium; read-out: Activity
# Summary of the method: (§5)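 Cytox strain TA104 pr1 (constitutive promoter driving lux), run alongside the genox strain. Grown in poor LB at 36 °C for 16 h, diluted 125-fold and shaken 1 h, then diluted 10-fold, with or without aroclor-rat S9. Luminescence read at 30 °C every 5 min over 4 h; a drop in light signal indicates reduced viability. Top concentration 10 µM.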
# Salmonella typhimurium [15] = assay: Genotoxicity in recombinant Salmonella typhimurium TA104 expressing Vibrio fisheri luxabcd genes under transcriptional control of recN2-4 promoter assessed as concentration required to cause DNA damage measured every 5 mins for 4 hrs by vitotox assay in absence of S9 fraction; assay type: toxicity, organism-based; settings: salmonella enterica subsp. enterica serovar typhimurium; summary of the method: as §4
# Salmonella typhimurium [16] = assay: Toxicity in recombinant Salmonella typhimurium TA104 expressing luxabcd genes under transcriptional control of constitutive pr1 promoter assessed as concentration required to reduce cell viability measured every 5 mins for 4 hrs by vitotox assay in absence of S9 fraction; assay type: organism-based; settings: salmonella enterica subsp. enterica serovar typhimurium; summary of the method: as §5
# [17] = test system: Mycobacterium tuberculosis; assay: Antimycobacterial activity against Mycobacterium tuberculosis H37Rv infected in mouse J774.A1 cells at 1 MOI assessed as intracellular bacterial growth inhibition at 1 uM after 1 hr by luciferase reporter gene assay relative to control; assay type: functional; settings: J774.A1, 1 h, read-out: GI
# [18] = test system: Mycobacterium tuberculosis; assay: Antimycobacterial activity against Mycobacterium tuberculosis H37Rv ATCC 27294 assessed as growth inhibition at 10 uM after 6 days by luciferase reporter gene assay relative to control; assay type: functional; settings: H37Rv ATCC 27294, 144 h, read-out: GI; summary of the method: as §2
# [19] = test system: Mycobacterium tuberculosis; assay: Antimycobacterial activity against Mycobacterium tuberculosis H37Rv ATCC 27294 assessed as growth inhibition after 6 days by luciferase reporter gene assay; assay type: functional; settings: H37Rv ATCC 27294, 144 h; summary of the method: as §3
# [20] = test system: Mycobacterium tuberculosis; assay: Antimycobacterial activity against Mycobacterium tuberculosis H37Rv ATCC 27294 assessed as growth inhibition at 0.1 uM after 6 days by luciferase reporter gene assay relative to control; assay type: functional; settings: H37Rv ATCC 27294, 144 h, read-out: GI; summary of the method: as §2
# [21] = test system: Mycobacterium avium subsp. paratuberculosis; assay: Antimycobacterial activity against Mycobacterium avium subsp. paratuberculosis ATCC 19698 assessed as growth inhibition after 6 days by luciferase reporter gene assay; assay type: functional; settings: ATCC 19698, 144 h; summary of the method: as §3
structure (smiles),measurement,setting,value
CCOS(C)(=O)=O [METHANESULFONIC ACID ETHYL ESTER],Activity,[1],65.15%
same,Activity,[2],63.44%
O=Cc1ccc(OCCCCCCCCCCCOc2ccc(C=O)cc2)cc1,MIC50,Mycobacterium ulcerans,9.82 µM
same,intracellular bacterial growth inhibition at 0.1 µM,[3],5.2%
same,"viability at 24 h, 60 µM",[4],93.3%
same,Selectivity Index,[5],>281.3
same,inhibition of growth at 1 µM,[6],73%
same,"viability at 24 h, 180 µM",[7],75.4%
same,Ratio,[8],5
same,intracellular bacterial growth inhibition at 10 µM,[9],69.4%
same,MIC50,[10],4.96 µM
same,Activity,Salmonella typhimurium [11],> 10 µM
same,"viability at 24 h, 120 µM",[12],94.1%
same,Ratio,[13],5
same,MCC at 4 h,[14],> 10 µM
same,Activity,Salmonella typhimurium [15],> 10 µM
same,Activity,Salmonella typhimurium [16],> 10 µM
same,percent inhibition of intracellular bacterial growth at 1 µM,[17],48.2%
same,inhibition of growth at 10 µM,[18],100%
same,MIC50,[19],0.64 µM
same,inhibition of growth at 0.1 µM,[20],25%
same,MIC50,[21],4.23 µM
O=Cc1ccc(OCCCCCCCCCOc2ccc(C=O)cc2)cc1,MIC50,Mycobacterium ulcerans,> 10 µM
same,intracellular bacterial growth inhibition at 0.1 µM,[3],-0.5%
same,"viability at 24 h, 60 µM",[4],100%
same,Selectivity Index,[5],>189.5
same,inhibition of growth at 1 µM,[6],59%
same,"viability at 24 h, 180 µM",[7],75.7%
same,Ratio,[8],5
same,intracellular bacterial growth inhibition at 10 µM,[9],62.1%
same,MIC50,[10],5.32 µM
same,Activity,Salmonella typhimurium [11],> 10 µM
same,"viability at 24 h, 120 µM",[12],93%
same,Ratio,[13],5
same,MCC at 4 h,[14],> 10 µM
same,Activity,Salmonella typhimurium [15],> 10 µM
same,Activity,Salmonella typhimurium [16],> 10 µM
same,percent inhibition of intracellular bacterial growth at 1 µM,[17],45.7%
same,inhibition of growth at 10 µM,[18],98%
same,MIC50,[19],0.95 µM
same,inhibition of growth at 0.1 µM,[20],11%
same,MIC50,[21],5.95 µM
O=Cc1ccc(OCCCCCCOc2ccc(C=O)cc2)cc1,MIC50,Mycobacterium ulcerans,> 10 µM
same,intracellular bacterial growth inhibition at 0.1 µM,[3],3.2%
same,"viability at 24 h, 60 µM",[4],93.4%
same,Selectivity Index,[5],>216.9
same,inhibition of growth at 1 µM,[6],65%
same,"viability at 24 h, 180 µM",[7],59.3%
same,Ratio,[8],5
same,intracellular bacterial growth inhibition at 10 µM,[9],52.6%
same,MIC50,[10],6.18 µM
same,Activity,Salmonella typhimurium [11],> 10 µM
same,"viability at 24 h, 120 µM",[12],85.9%
same,Ratio,[13],5
same,MCC at 4 h,[14],> 10 µM
same,Activity,Salmonella typhimurium [15],> 10 µM
same,Activity,Salmonella typhimurium [16],> 10 µM
same,percent inhibition of intracellular bacterial growth at 1 µM,[17],46.6%
same,inhibition of growth at 10 µM,[18],99%
same,MIC50,[19],0.83 µM
same,inhibition of growth at 0.1 µM,[20],15%
same,MIC50,[21],6.56 µM
O=Cc1ccc(OCCCCCCCOc2ccc(C=O)cc2)cc1,MIC50,Mycobacterium ulcerans,> 10 µM
same,intracellular bacterial growth inhibition at 0.1 µM,[3],-1.2%
same,"viability at 24 h, 60 µM",[4],100%
same,Selectivity Index,[5],>211.8
same,inhibition of growth at 1 µM,[6],62%
same,"viability at 24 h, 180 µM",[7],53.4%
same,Ratio,[8],5
same,intracellular bacterial growth inhibition at 10 µM,[9],55%
same,MIC50,[10],5.12 µM
same,Activity,Salmonella typhimurium [11],> 10 µM
same,"viability at 24 h, 120 µM",[12],78.9%
same,Ratio,[13],5
same,MCC at 4 h,[14],> 10 µM
same,Activity,Salmonella typhimurium [15],> 10 µM
same,Activity,Salmonella typhimurium [16],> 10 µM
same,percent inhibition of intracellular bacterial growth at 1 µM,[17],43.3%
same,inhibition of growth at 10 µM,[18],99%
same,MIC50,[19],0.85 µM
same,inhibition of growth at 0.1 µM,[20],13%
same,MIC50,[21],5.05 µM
O=Cc1ccc(OCCCCCCCCOc2ccc(C=O)cc2)cc1,MIC50,Mycobacterium ulcerans,> 10 µM
same,intracellular bacterial growth inhibition at 0.1 µM,[3],0.6%
same,"viability at 24 h, 60 µM",[4],97.9%
same,Selectivity Index,[5],>211.8
same,inhibition of growth at 1 µM,[6],64%
same,"viability at 24 h, 180 µM",[7],69%
same,Ratio,[8],5
same,intracellular bacterial growth inhibition at 10 µM,[9],58.7%
same,MIC50,[10],5.36 µM
same,Activity,Salmonella typhimurium [11],> 10 µM
same,"viability at 24 h, 120 µM",[12],95.3%
same,Ratio,[13],5
same,MCC at 4 h,[14],> 10 µM
same,Activity,Salmonella typhimurium [15],> 10 µM
same,Activity,Salmonella typhimurium [16],> 10 µM
same,percent inhibition of intracellular bacterial growth at 1 µM,[17],42.9%
same,inhibition of growth at 10 µM,[18],99%
same,MIC50,[19],0.85 µM
same,inhibition of growth at 0.1 µM,[20],13%
same,MIC50,[21],5.83 µM
O=Cc1ccc(OCCCCCCCCCCOc2ccc(C=O)cc2)cc1,MIC50,Mycobacterium ulcerans,> 10 µM
same,intracellular bacterial growth inhibition at 0.1 µM,[3],11.1%
same,"viability at 24 h, 60 µM",[4],97.7%
same,Selectivity Index,[5],>233.8
same,inhibition of growth at 1 µM,[6],71%
same,"viability at 24 h, 180 µM",[7],72.8%
same,Ratio,[8],5
same,intracellular bacterial growth inhibition at 10 µM,[9],60.9%
same,MIC50,[10],5.61 µM
same,Activity,Salmonella typhimurium [11],> 10 µM
same,"viability at 24 h, 120 µM",[12],96.6%
same,Ratio,[13],5
same,MCC at 4 h,[14],> 10 µM
same,Activity,Salmonella typhimurium [15],> 10 µM
same,Activity,Salmonella typhimurium [16],> 10 µM
same,percent inhibition of intracellular bacterial growth at 1 µM,[17],39.6%
same,inhibition of growth at 10 µM,[18],100%
same,MIC50,[19],0.77 µM
same,inhibition of growth at 0.1 µM,[20],20%
same,MIC50,[21],5.45 µM
